Where two headings read alike, the source gives them in different places.
Key:
[1] = system: patients with right colon cancer; experiment: ICG fluorescence lymphography in robotic right hemicolectomy; type: in vivo, human; details: 9 patients
Outline: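 Right colon cancer patients had robotic right hemicolectomy with complete mesocolic excision, in two arms of 9. One arm received intraoperative submucosal ICG injection, and fluorescence guided the lymphadenectomy. The comparison arm had standard technique without ICG. ICG-related complications were recorded, with histological nodal staging afterwards.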

[2] = system: patients with colorectal cancer; type: in vivo, human
Outline: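 Prospective observational study of consecutive patients from 4/2019 undergoing robotic colorectal cancer surgery. The day before surgery, endoscopy delivered 3 mg ICG in 6 ml saline into the peritumoral submucosa as four 1.5 ml injections at the cardinal points. Fluorescence guided any extension of standard lymphadenectomy. Fluorescent extraregional nodes were counted per patient and by resection type.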

adrenal vein = experiment: Intraoperative ICG angiography in laparoscopic adrenal resection; type: in vivo, patients
[3] = system: patients scheduled for laparoscopic cholecystectomy; experiment: Near-infrared fluorescence cholangiography at a very low dose of ICG; type: in vivo, human; details: n = 44
Outline: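 Prospective study of patients scheduled for laparoscopic cholecystectomy. Each received 0.25 mg ICG intravenously after anaesthetic induction, then NIR fluorescence cholangiography in endoscope overlay mode. Visualisation of the cystic duct, common bile duct and their junction was recorded before and after Calot's triangle dissection. Also recorded: hepatic hyperluminescence, adverse reactions and surgeon satisfaction on a visual analogue scale.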

[4] = system: patients with symptomatic cholelithiasis or acute cholecystitis; experiment: Direct gallbladder ICG injection during laparoscopic cholecystectomy; type: in vivo, human; details: 29 patients
Outline: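 Prospective series of laparoscopic cholecystectomies. ICG was diluted in 10 cc sterile water and injected percutaneously into the gallbladder through a 22G fine needle under direct laparoscopic vision; 2–4 cc was given. Cystic, common bile and common hepatic ducts were recorded as identified or not, first after injection before dissection, then after dissection began.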

[5] = system: small bowel of large white pigs; type: in vivo, pig; details: five pigs, baseline 0.74
[6] = system: patients undergoing LRYGB; experiment: RCT of intraperitoneal local anesthetic in LRYGB with ERABS protocol; type: in vivo, human; details: intraperitoneal ropivacaine 0.2% 100 mL; both groups
Outline: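 Prospective double-blind randomised controlled pilot trial with an a-priori protocol: 120 laparoscopic Roux-en-Y gastric bypass patients under an established ERABS protocol. Patients were randomised to intraperitoneal ropivacaine 0.2% 100 mL or normal saline 100 mL. Adverse events were recorded in both arms.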

[7] = 0.25 mg ICG i.v. after anaesthetic induction
[8] = after ICG injection and before starting the dissection

## CC1(C)C(/C=C/C=C/C=C/C=C2\N(CCCCS(=O)(=O)O)c3ccc4ccccc4c3C2(C)C)=[N+](CCCCS(=O)(=O)[O-])c2ccc3ccccc3c21 [ICG, indocyanine green]
[1]
  ICG-related complications: none
[2]; 3 mg ICG in 6 ml saline, peritumoral submucosal, day before surgery, 86/88
  patients with ICG-fluorescent lymphnodes observed: 97,7%
[2]; 34 of 88 patients
  patients with fluorescent extraregional lymph nodes: 38,6%
[2]; 88 patients
  ICG-injection related complication: No ICG-injection related complication occurred
[2]; anterior rectal resections
  patients with fluorescent extraregional lymph nodes: 21/33
[2]; left hemicolectomies
  patients with fluorescent extraregional lymph nodes: 3/20
[2]; range 1–8
  mean number of retrieved extraregional fluorescent lymph nodes: 4
[2]; right hemicolectomies
  patients with fluorescent extraregional lymph nodes: 10/31
Adrenal vein; laparoscopic right adrenal resection
  cases in which ICG confirmed the adrenal vein: 2/3
Adrenal vein; left laparoscopic adrenalectomy
  cases in which ICG helped identify the vessel, after the dissection: 100%
[3]; [7]
  CBD identified by ICG NIRF-C: 100%
  CD identified by ICG NIRF-C: 71%
  CDBDJ identified by ICG NIRF-C: 84%
[3]; 0.25 mg ICG i.v.
  bile duct injuries or allergic reactions to ICG: no bile duct injuries (BDIs) or allergic reactions to ICG
  surgeries with surgeon satisfaction of 4/5 or 5/5 (VAS): ~90%
[4]; [8]
  cases with common bile duct identified: 18 cases
  cases with common hepatic duct identified: 9 cases
[4]; after starting the dissection
  cases with common bile duct identified: 27 cases
  cases with common hepatic duct identified: 14 cases
  cases with cystic duct identified: all cases

## NC[C@H](O)c1ccc(O)c(O)c1 [norepinephrine]
[5]; first assessment
  local capillary lactate (LCL): 0.82 mmol/L
[5]; fourth assessment
  local capillary lactate (LCL): 0.62 mmol/L
[5]; second assessment
  local capillary lactate (LCL): 0.64 mmol/L
[5]; third assessment
  local capillary lactate (LCL): 0.60 mmol/L

## CCCN1CCCC[C@H]1C(=O)Nc1c(C)cccc1C [ropivacaine]
[6]
  adverse events: no adverse events
